96 compounds from ChEMBL document CHEMBL4513216, “Probing the Open Global Health Chemical Diversity Library for Multistage-Active Starting Points for Next-Generation Antimalarials” (ACS Infect Dis, 2020) can be followed below.

This data set in a line: Toxicity liver stage against HepG2, at 10uM. The format is cell-based. Also on record: test concentration 10 uM, cell line HepG2-A16-CD81EGFP. Conditions: human, HepG2-A16-CD81EGFP cells; read-out: INHIBITION
In short, it runs like this:
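Uninfected HepG2-A16-CD81EGFP cells, 3 × 10^3 per well, 1536-well, plated on prespotted compound at 10 μM final, parasite-free screening media added to match infected plates; puromycin 10 μM positive, DMSO 0.5% negative; run in parallel with 48 h PbLuc assay at 37 °C, 5% CO2; viability by CellTiter-Glo luminescence, normalized to controls.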
`CCC1(CC)C(=O)NC(=O)N/C1=N/c1cccc(OC)c1`: the cytotoxicity at 10 µM is -51.8%.

On to `CC(=O)Nc1nc(-c2ccccc2)c[nH]1`, for which the cytotoxicity at 10 µM was -1%. As for `CC1(C)[C@H](Cc2cc(CO)on2)C[C@@H]1NCc1ccc(CO)o1`, the cytotoxicity at 10 µM was -12.4%.

As for `CC(C)NC(=O)N1C[C@@H](F)[C@@H](OCc2nc3ccccc3o2)C1`, the cytotoxicity at 10 µM came to 8.16%. Turning to `CCCOc1ccc(CC2=NC(C)(CO)CO2)cc1` (stereo unspecified), the cytotoxicity at 10 µM worked out at 24.8%.

Consider `CC(C)CNC(=O)c1nc(COc2ccc3c(c2)OCO3)no1`, for which the cytotoxicity at 10 µM was determined as 2.93%. Take `CC(C)n1ccc2ccc(C(=O)NC3CN4CCC3CC4)cc21` (stereo unspecified): the cytotoxicity at 10 µM is -57.4%. For the compound `O=C1CCCN1C(CNS(=O)(=O)C1CC1)Cc1cccc(F)c1` (stereo unspecified), the cytotoxicity at 10 µM was 1.49%.

As to `Cc1noc(CNC(=O)CN(C)c2nc3c(C)ccc(C)c3s2)n1`, the cytotoxicity at 10 µM was 55.7%. On to `Cc1nsc(C(=O)NCCCc2ccccc2)n1`, for which the cytotoxicity at 10 µM was -0.449%.

Take `Cc1ccc(CC(=O)N2CC[C@@H]3NC(=O)CC[C@@H]32)cc1`: the cytotoxicity at 10 µM stood at 1.49%.

Regarding `CN(C)CCN1CCOC2(CCN(c3nccs3)CC2)c2ccccc21`, the cytotoxicity at 10 µM is -1.99%. As for `CC(C)CN1CCC2(Cc3ccccc3NC2=O)C1` (stereo unspecified), the figure is 6.86%. As for `CCOc1cc(CNCCCn2ccnc2)cc(Cl)c1OCC`, the cytotoxicity at 10 µM amounted to 1.82%. As for `CCN1CCCC1CNCc1cc2cc3c(cc2[nH]c1=O)OCCO3` (stereo unspecified), the figure is 5.07%; as for `Cc1cc(N2CCC(c3n[nH]c4nccnc34)CC2)ncn1`, -25.6%. As to `C[C@H](NC(=O)C1CCCC1)c1nc2cc(-c3ccc(F)cc3)ncn2n1`, the cytotoxicity at 10 µM was -10.9%. `COCC(=O)N1CCC(C(=O)c2cc(C)cnc2N)CC1`: the cytotoxicity at 10 µM was 0.353%. For `Cc1ccc(N2CCC(Nc3ccc4nnc(C)n4n3)CC2)nc1`, the cytotoxicity at 10 µM came to 8.56%.

With `COCCN(Cc1ccccn1)C(=O)CC1OCCc2ccsc21` (stereo unspecified), the cytotoxicity at 10 µM was -39%.

Regarding `COc1ccccc1OCCNS(=O)(=O)N1CCOCC1`, the cytotoxicity at 10 µM was determined as 9.37%. Take `COc1ccc(C(C)=O)cc1CN1CCn2cccc2C1C` (stereo unspecified): the cytotoxicity at 10 µM was -6.62%. As for `CNC(=O)c1ccc(CN(C)c2ccc(C(F)(F)F)cn2)cc1`, the figure is 6.71%; as for `CCCn1nc2c(cc1=O)CN(Cc1ccccn1)CC2`, 1.53%.

Turning to `CC(C)(O)CN1CCN(C(=O)c2cnn(-c3ccccc3F)c2)CC1`, the cytotoxicity at 10 µM is -3.8%. Consider `c1cnc2nc(N3CCCC3c3nnc4n3CCCCC4)ccc2n1` (stereo unspecified), for which the cytotoxicity at 10 µM was determined as 4.21%. Turning to `CCCc1noc(CS(=O)(=O)CC(=O)NC(C)CCC)n1` (stereo unspecified), the cytotoxicity at 10 µM was 3.22%. In the case of `Cc1noc(C)c1CC(=O)NCC(C(C)C)N1CCOCC1` (stereo unspecified), the cytotoxicity at 10 µM was -42.7%.

For `OCc1cc2ccccc2nc1NCC1(O)CCC1`, the cytotoxicity at 10 µM is -46.9%. As to `COc1ccc(C)cc1CC(=O)NC(CC(=O)O)c1ccc(F)cc1` (stereo unspecified), the cytotoxicity at 10 µM was 7.66%. In the case of `CC(C)COC(C)C(=O)NCc1ccc(Cn2ccnc2)cc1` (stereo unspecified), the cytotoxicity at 10 µM is -2.65%.

Turning to `c1cnnc(N2CCCC(NCc3nc(C4CC4)no3)C2)c1` (stereo unspecified), the cytotoxicity at 10 µM is -14.6%. Regarding `COCCN(C)C(=O)Nc1ccc2c(ccn2CCOC)c1`, the cytotoxicity at 10 µM was -3.83%. The result for `Cc1ccc(N2CCc3ncnc(C4CC4)c3CC2)nn1` reads -85%. Take `CCN(CC)C(=O)c1nc2c(s1)CCN(C(=O)Nc1ccccc1)CC2`: the cytotoxicity at 10 µM was found to be 12%. For the compound `CCN(CC)Cc1cc(=O)n2c(n1)CN(C(=O)c1ccc[nH]1)CCC2`, the cytotoxicity at 10 µM was -112%. With `CC(=O)N1CCC2(CC1)c1ncc(-c3cccnc3)n1CCN2C`, the cytotoxicity at 10 µM was -94%. In the case of `CN(Cc1cncnc1)[C@H]1CN(C(=O)c2ccc[nH]2)[C@@H]2CCCO[C@@H]21`, the cytotoxicity at 10 µM was -107%. In the case of `COC(=O)CCC(=O)N1CCC2(CN(Cc3cccc(Cl)c3)C2)C1`, the cytotoxicity at 10 µM was -62.4%. Consider `O=C(Cc1ccc(F)cc1)N1CCn2c(Cn3cncn3)cnc2C1`, for which the cytotoxicity at 10 µM is -67.3%. Turning to `O=C(NC1CCC1)C1=NOC2(CCN(Cc3ccccc3)C2)C1` (stereo unspecified), the cytotoxicity at 10 µM was -97.6%. With `CN1CCC2(CC1)CN(C(=O)c1ccncc1)Cc1ccccc12`, the cytotoxicity at 10 µM was -86.3%. Take `CCc1cnc(N)nc1NCCc1ccc(OC)cc1OC`: the cytotoxicity at 10 µM is 3.29%. Regarding `Cn1ncc(N2CCC(CNC3Cc4ccccc4C3)C2)cc1=O` (stereo unspecified), the cytotoxicity at 10 µM was -6%. With `Cc1cc(C(=O)N(C)Cc2ccccc2OCC(C)C)cc(=O)[nH]1`, the cytotoxicity at 10 µM came out at 8.45%. In the case of `O=C(Cc1c[nH]c(=O)[nH]c1=O)N1CCC2(CCC(=O)N(C3CC3)C2)CC1`, the cytotoxicity at 10 µM is -44.5%. Regarding `O=S1(=O)C[C@@H]2[C@H](C1)N(Cc1cc(F)cc(Cl)c1)CCN2CCO`, the cytotoxicity at 10 µM is -4.71%.

`Cc1noc(CN(C)CC2CCCN(CCc3ccc(Cl)cc3)C2)n1` (stereo unspecified): the cytotoxicity at 10 µM was 3.76%. As for `CN1CCCC(CNS(=O)(=O)N2CCc3ccccc3C2)C1` (stereo unspecified), the figure is -4.32%; as for `CCn1ccnc1-c1nccn1-c1ccccc1CN1CCOCC1`, 14.1%. Take `O=C(O)[C@@H]1CN(C2CCCC2)C[C@H]1C1CC1`: the cytotoxicity at 10 µM was -147%.

With `Cc1cc(C(=O)N2C[C@H]3CCC[C@@]3(CO)C2)c2ccc(F)cc2n1`, the cytotoxicity at 10 µM was 5.78%. For the compound `O[C@H]1[C@H](NCCc2cnccn2)c2ccccc2C12CCNCC2`, the cytotoxicity at 10 µM is -7.32%. For `CC(c1ccncn1)N(C)Cc1cc2cc3c(cc2[nH]c1=O)OCO3` (stereo unspecified), the cytotoxicity at 10 µM turned out to be 9.83%. Consider `CC(O)Cc1cn(CC2CCN(C3CCSCC3)CC2)nn1` (stereo unspecified), for which the cytotoxicity at 10 µM is 8.88%. As to `CC(c1ccc(F)cc1)n1ccnc1-c1cc2n(n1)CCCNC2` (stereo unspecified), the cytotoxicity at 10 µM came to 2.36%.

Turning to `c1ccc2c(c1)CCN(c1nc(-c3ccncc3)nc3c1CCNC3)C2`, the cytotoxicity at 10 µM came out at 37.3%. Consider `O=C1NC(c2cccnc2)=NC12CCN(CCCc1ccccc1)CC2`, for which the cytotoxicity at 10 µM was determined as 1.68%.

`Cc1cnc(NCc2csc(C(C)C)n2)nc1-c1cnn(C)c1`: the cytotoxicity at 10 µM is 2.83%.

For `Cc1cc2nc(C(C)C)cc(N(C)CC3CCCN(CCO)C3)n2n1` (stereo unspecified), the cytotoxicity at 10 µM came to 7.52%. As for `CCC(NC(=O)C1CCN(S(C)(=O)=O)CC1)c1ccc(C)c(C)c1` (stereo unspecified), the cytotoxicity at 10 µM is -8.06%.

Regarding `Cc1c[nH]c(CN(C)C(C(=O)O)c2c(F)cccc2OC(C)C)n1` (stereo unspecified), the cytotoxicity at 10 µM is -50.6%.

Consider `COc1cc(CN2CCN(c3cccc(OC)c3)C(=O)C2)cc(OC)c1`, for which the cytotoxicity at 10 µM is -11.7%.

On to `COc1ccc(OC)c(-c2nc(CN(C)Cc3nncn3C)c(C)o2)c1`, for which the cytotoxicity at 10 µM is -9.57%. With `O=C(O)CCc1cccc(C2CCCN2Cc2ccc(F)c(F)c2)n1` (stereo unspecified), the cytotoxicity at 10 µM is -5.25%. For `CCc1nc(C)c(C(=O)NCCNC(=O)c2cccs2)s1`, the cytotoxicity at 10 µM is -1.45%. With `O=C(CN1CCC(c2ccnn2CCO)CC1)NCc1ccco1`, the cytotoxicity at 10 µM was determined as 1.68%. In the case of `CN1CCOC(CNCc2coc(-c3cccc(F)c3)n2)C1` (stereo unspecified), the cytotoxicity at 10 µM was -29.3%. Consider `Cc1c(C(=O)NCC2CCS(=O)(=O)C2)cnn1-c1ccccc1` (stereo unspecified), for which the cytotoxicity at 10 µM is -10.2%.

On to `CCn1cnnc1CNC(=O)NC(C)c1ccccn1` (stereo unspecified), for which the cytotoxicity at 10 µM is -17.6%.

With `CNc1snc(C)c1C(=O)N1CCCC(n2cc(C)cn2)C1` (stereo unspecified), the cytotoxicity at 10 µM is -3.42%. For `COc1ncccc1NC(=O)N(Cc1ccc(C)o1)C1CC1`, the cytotoxicity at 10 µM was -1.83%. As to `c1ncn(CC2CN(Cc3csc(C4CCCC4)n3)CCO2)n1` (stereo unspecified), the cytotoxicity at 10 µM is -8.55%.

`Cc1ccc(Oc2ccc(NC(=O)NCC3CCOC3)cn2)cc1C` (stereo unspecified): the cytotoxicity at 10 µM is -5.28%. For `COCCNC(=O)Nc1ccc(-n2cncn2)c(F)c1`, the cytotoxicity at 10 µM was -0.0868%. With `CC(NC(=O)NCCCc1n[nH]c(N)c1C#N)c1cccs1` (stereo unspecified), the cytotoxicity at 10 µM was -6.8%. Turning to `Cc1cnn(CC2CCCCN2Cc2nc(N)c3ccccc3n2)c1` (stereo unspecified), the cytotoxicity at 10 µM was -7.21%. Regarding `Cc1cnn(CC2CN(Cc3nc4ccccc4nc3C)CCO2)c1` (stereo unspecified), the cytotoxicity at 10 µM is -4.02%. On to `c1csc(-c2noc(C3CNC3)n2)c1`, for which the cytotoxicity at 10 µM is -5.39%. Turning to `Cc1noc([C@@H]2C[C@H]3OCC[C@H]3N(Cc3cc(C)c(C)o3)C2)n1`, the cytotoxicity at 10 µM was -72.2%. For the compound `CC1CCCCN1C(=O)c1nc2c(n1C(C)C)CCN(C)C2` (stereo unspecified), the cytotoxicity at 10 µM was 18.2%. Take `O=C1N(c2ccsc2)CCC12CCCN(CC1CC1)C2` (stereo unspecified): the cytotoxicity at 10 µM is -79.4%.

Take `N#Cc1ccc(N2CCC3(CC2)CC(OCc2cccnc2)CO3)cc1` (stereo unspecified): the cytotoxicity at 10 µM was determined as 38.8%. The result for `CCS(=O)(=O)N1Cc2[nH]nc(COCc3cccnc3)c2C1` reads 11.9%. As for `COCC1CC2(CCN(c3cc(OC)ncn3)CC2)CN1C(C)C` (stereo unspecified), the figure is -108%; as for `CC(C)n1nc(CN2CCCC2)c2c1CN(CC1CC1)CC2`, 2.53%. For the compound `O=C(CC1CC1)N1CCc2ncc(Cn3cncn3)n2CC1`, the cytotoxicity at 10 µM was -71.6%.

For the compound `O=C(c1cccc(F)c1)N1CCC2(CC1)CN(c1ccccn1)CCO2`, the cytotoxicity at 10 µM was -74.1%. Regarding `CN1CCN(c2ncc3c(c2C(=O)O)CCN(C2CCOC2)C3)CC1` (stereo unspecified), the cytotoxicity at 10 µM is 6.96%.

As for `Fc1cnc(N2CCCC3(CCN(Cc4cccs4)C3)C2)nc1` (stereo unspecified), the cytotoxicity at 10 µM is -71.1%. For `O=C(CCC1CCCC1)N1CCCC(c2ncc3c(n2)CCNC3)C1` (stereo unspecified), the cytotoxicity at 10 µM was -23%. The result for `Cc1ccc(CNCc2ccc(N3CCC(CO)CC3)nc2)c(C)c1` reads 1.37%; that for `Cc1cnc(N2CCC3(CC2)CN(Cc2cccs2)CCO3)nc1`, 16.2%; that for `Fc1cnc(N2CCn3c(CN4CCCC4)nnc3C2)nc1`, -145%. As for `CC1N(c2cnn(C)c2)C(=O)COC12CCN(c1ncccn1)CC2` (stereo unspecified), the cytotoxicity at 10 µM turned out to be 0.952%.

`CC(C)CN1C[C@@H]2C[C@H](C(=O)NCc3cccnc3)[C@H](C1)O2`: the cytotoxicity at 10 µM was 2.5%.
